How the values were obtained:
[1] = system: MT2; assay: Cytotoxicity against human MT2 cells infected with HIV1 3B by MTT assay; type: cell-based
[2] = system: Human immunodeficiency virus 1; assay: Antiviral activity against Human immunodeficiency virus 1 3B infected in human MT2 cells assessed as protection against viral infection by MTT assay; type: functional, organism-based
Method in brief: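 HIV-1 (IIIB or variant strains) infected into MT-2 human T-cells. The MTT colorimetric read-out measured cell viability. […] Antiviral curves used triplicate samples at each concentration, and a cytotoxicity (CC50) curve on MT-2 growth was run at the same time.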

[3] = system: Human immunodeficiency virus 1; assay: Antiviral activity against Human immunodeficiency virus 1 NL4.3 infected in human MT2 cells assessed as inhibition of viral infection; type: functional, organism-based; details: Human immunodeficiency virus 1, NL4.3, MT2
Method in brief: (§1)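 HIV-1 (IIIB or variant strains) infected into MT-2 human T-cells. The MTT colorimetric read-out measured cell viability. Antiviral curves used triplicate samples at each concentration, and a cytotoxicity (CC50) curve on MT-2 growth was run at the same time.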

[4] = system: Human immunodeficiency virus 1; assay: Antiviral activity against Human immunodeficiency virus 1 NL4.3 reverse transcriptase Y181C mutant infected in human MT2 cells assessed as inhibition of viral infection; type: functional, organism-based; details: Human immunodeficiency virus 1, NL4.3, MT2; method in brief: as §1
[5] = system: Human immunodeficiency virus 1; assay: Antiviral activity against Human immunodeficiency virus 1 NL4.3 reverse transcriptase K103N and Y181C double mutant infected in human MT2 cells assessed as inhibition of viral infection; type: functional, organism-based; details: Human immunodeficiency virus 1, NL4.3, MT2; method in brief: as §1
[6] = system: MT2; assay: (§2) Cytotoxicity against human MT2 cells infected with HIV1 NL4.3 by MTT assay; type: cell-based; details: mt2
[7] = as §2; type: cell-based; details: MT2 cells infected with HIV1 NL4.3
[8] = system: Human immunodeficiency virus 1; assay: Ratio of EC50 for Human immunodeficiency virus 1 NL4.3 reverse transcriptase Y181C mutant to EC50 for Human immunodeficiency virus 1 NL4.3 expressing wild type reverse transcriptase; type: functional
[9] = system: Human immunodeficiency virus 1; assay: Ratio of EC50 for Human immunodeficiency virus 1 NL4.3 reverse transcriptase K103N and Y181C double mutant to EC50 for Human immunodeficiency virus 1 NL4.3 expressing wild type reverse transcriptase; type: functional
[10] = system: Human immunodeficiency virus 1; assay: Antiviral activity against Human immunodeficiency virus 1 NL4.3 infected in human MT4 cells assessed as inhibition of viral infection; type: functional, organism-based; details: Human immunodeficiency virus 1, NL4.3, MT4
[11] = system: Human immunodeficiency virus 1; assay: Antiviral activity against Human immunodeficiency virus 1 NL4.3 reverse transcriptase Y181C mutant infected in human MT4 cells assessed as inhibition of viral infection; type: functional, organism-based; details: Human immunodeficiency virus 1, NL4.3, MT4
[12] = system: Human immunodeficiency virus 1; assay: Antiviral activity against Human immunodeficiency virus 1 NL4.3 reverse transcriptase K103N and Y181C double mutant infected in human MT4 cells assessed as inhibition of viral infection; type: functional, organism-based; details: Human immunodeficiency virus 1, NL4.3, MT4
[13] = Cytotoxicity against human MT4 cells infected with HIV1 NL4.3 by MTT assay; type: cell-based

Compound | CC50 [1] [nM] | EC50 [2] [nM] | EC50 [3] [nM] | EC50 [4] [nM] | EC50 [5] [nM] | CC50 [6] [nM] | other results
Cc1ccc(OCCn2ccc(=O)[nH]c2=O)c(Cc2ccccc2)c1 | 72000 | 4800 | – | – | – | – | –
O=c1ccn(CCOc2cc(Cl)cc(Cl)c2Oc2ccccc2Cl)c(=O)[nH]1 | 13000 | 830 | – | – | – | – | –
O=c1ccn(CCOc2ccc(Cl)cc2Cc2ccccc2)c(=O)[nH]1 | 23000 | 1200 | – | – | – | – | –
O=c1ccn(CCOc2ccc(Cl)cc2Cc2ccccc2Cl)c(=O)[nH]1 | 28000 | 620 | – | – | – | – | –
O=c1ccn(CCOc2ccc(Cl)cc2Cc2cccc(Cl)c2)c(=O)[nH]1 | 11000 | 1500 | – | – | – | – | –
O=c1ccn(CCOc2ccc(Cl)cc2Cc2ccc(Cl)cc2Cl)c(=O)[nH]1 | 88000 | 2900 | – | – | – | – | –
O=c1ccn(CCOc2ccc(Cl)cc2Cc2cc(Cl)cc(Cl)c2)c(=O)[nH]1 | 10000 | 1300 | – | – | – | – | –
O=c1ccn(CCOc2ccc(Cl)cc2Cc2cc(Cl)ccc2Cl)c(=O)[nH]1 | 15000 | 380 | – | – | – | – | –
O=c1ccn(CCOc2ccc(Cl)cc2Cc2c(Cl)cccc2Cl)c(=O)[nH]1 | 49000 | 310 | – | – | – | – | –
Cc1cn(CCOc2ccc(Cl)cc2Cc2ccccc2)c(=O)[nH]c1=O | 22000 | 2400 | – | – | – | – | –
O=c1[nH]c(=O)n(CCOc2ccc(Cl)cc2Cc2ccccc2)cc1F | 27000 | 2500 | – | – | – | – | –
O=c1[nH]c(=O)n(CCOc2ccc(Cl)cc2Cc2ccccc2)cc1Cl | 21000 | 2200 | – | – | – | – | –
O=c1ccn(CCOc2cc(Cl)ccc2Cc2ccccc2Cl)c(=O)[nH]1 | 12000 | 410 | – | – | – | – | –
N#Cc1cc(C#N)cc(Oc2cc(Cl)ccc2OCCn2ccc(=O)[nH]c2=O)c1 | 80000 | 140 | 140 | 21000 | 2200 | 77000 | –
N#Cc1cccc(Cl)c1Oc1cc(Cl)ccc1OCCn1ccc(=O)[nH]c1=O | 50000 | 120 | – | – | – | – | –
N#Cc1cc(Cl)cc(Oc2cc(Cl)ccc2OCCn2ccc(=O)[nH]c2=O)c1 | 33000 | 90 | 90 | 6700 | 1200 | 32000 | –
N#Cc1ccc(Cl)c(Oc2ccc(Cl)cc2OCCn2ccc(=O)[nH]c2=O)c1 | 60000 | 100 | – | – | – | – | –
N#Cc1cc(C#N)cc(Oc2ccc(Cl)cc2OCCn2ccc(=O)[nH]c2=O)c1 | > 100000 | 46 | – | – | – | – | –
N#Cc1cc(Cl)cc(Oc2ccc(Cl)cc2OCCn2ccc(=O)[nH]c2=O)c1 | – | 14 | 14 | 520 | 1700 | – | CC50 [7]: > 100000 nM
N#Cc1cc(Cl)cc(Oc2ccc(Cl)cc2OCCn2cc(F)c(=O)[nH]c2=O)c1 | 17000 | 13 | 13 | 620 | 1700 | 13000 | –

Compound | CC50 [1] [nM] | EC50 [2] [nM] | EC50 [3] [nM] | EC50 [4] [nM] | EC50 [5] [nM] | CC50 [6] [nM] | other results
N#Cc1cc(Cl)cc(Oc2ccc(Cl)cc2OCCn2cc(Cl)c(=O)[nH]c2=O)c1 | 31000 | 17 | 17 | 240 | 570 | 21000 | Ratio EC50 [8]: 14; Ratio EC50 [9]: 34
N#Cc1cc(Cl)cc(Oc2ccc(C#N)cc2OCCn2ccc(=O)[nH]c2=O)c1 | > 100000 | 6000 | – | – | – | – | –
N#Cc1cc(Cl)cc(Oc2ccc(C#N)cc2OCCn2cc(Cl)c(=O)[nH]c2=O)c1 | 94000 | 5300 | – | – | – | – | –
N#Cc1ccc(Oc2ccccc2Cl)c(OCCn2ccc(=O)[nH]c2=O)c1 | > 100000 | 270 | – | – | – | – | –
N#Cc1ccc(Oc2cc(Cl)ccc2Cl)c(OCCn2ccc(=O)[nH]c2=O)c1 | 71000 | 43 | 43 | 920 | 2800 | 59000 | –
N#Cc1ccc(Oc2cc(Cl)cc(Cl)c2)c(OCCn2ccc(=O)[nH]c2=O)c1 | > 100000 | 20 | 20 | 800 | > 43000 | > 61000 | –
N#C/C=C/c1cccc(Oc2ccc(C#N)cc2OCCn2ccc(=O)[nH]c2=O)c1 | > 100000 | 15 | 15 | 980 | 8000 | > 90000 | –
N#C/C=C/c1cccc(Oc2ccc(Cl)cc2OCCn2ccc(=O)[nH]c2=O)c1 | 19000 | 5 | 5 | 370 | 1600 | 22000 | –
N#C/C=C/c1cc(Cl)cc(Oc2ccc(Cl)cc2OCCn2ccc(=O)[nH]c2=O)c1 | 10000 | 0.055 | 0.055 | 49 | 220 | 10000 | –
N#C/C=C/c1cc(F)cc(Oc2ccc(Cl)cc2OCCn2ccc(=O)[nH]c2=O)c1 | 48000 | 3.2 | 3.2 | 150 | 900 | 48000 | –
N#C/C=C/c1cc(F)cc(Oc2ccc(F)cc2OCCn2ccc(=O)[nH]c2=O)c1 | 45000 | 0.32 | 0.32 | 16 | 85 | 45000 | –
CNc1ccc(Oc2cc(Cl)cc(/C=C/C#N)c2)c(OCCn2ccc(=O)[nH]c2=O)c1 | 30000 | 20 | 20 | 2800 | – | 30000 | –
N#Cc1cc(F)c(Oc2ccccc2Cl)c(OCCn2ccc(=O)[nH]c2=O)c1 | > 100000 | 160 | – | – | – | – | –
COCCOc1cccc(Oc2ccc(C#N)cc2OCCn2ccc(=O)[nH]c2=O)c1 | > 100000 | 540 | – | – | – | – | –
N#Cc1ccc(Oc2cccc(OCCCO)c2)c(OCCn2ccc(=O)[nH]c2=O)c1 | > 100000 | 1800 | – | – | – | – | –
Cc1cc(C)cc(Oc2c(CSCc3ccco3)c(C)[nH]c(=O)c2I)c1 | – | – | 1 | – | – | – | –
O=C1Nc2ccc(Cl)cc2[C@@](C#CC2CC2)(C(F)(F)F)O1 [EFAVIRENZ] | – | – | – | – | – | – | EC50 [10]: 1.4 nM; EC50 [11]: 2 nM; EC50 [12]: 37 nM
Cc1cc(C#N)cc(C)c1Oc1nc(Nc2ccc(C#N)cc2)nc(N)c1Br [ETRAVIRINE] | – | – | – | – | – | – | EC50 [11]: 7 nM; EC50 [12]: 4 nM
Cc1ccnc2c1NC(=O)c1cccnc1N2C1CC1 [NEVIRAPINE] | – | – | – | > 100000 | > 100000 | – | EC50 [10]: 81 nM; EC50 [11]: > 10000 nM; EC50 [12]: > 10000 nM; CC50 [7]: > 100000 nM
Cc1cc(/C=C/C#N)cc(C)c1Nc1ccnc(Nc2ccc(C#N)cc2)n1 [RILPIVIRINE] | – | – | – | – | – | > 1000 | CC50 [13]: 8000 nM; EC50 [10]: 0.4 nM; EC50 [12]: 1 nM

— ChEMBL document CHEMBL1921799, “Computationally-guided optimization of a docking hit to yield catechol diethers as potent anti-HIV agents” (J Med Chem, 2011)
